{"source": "paper PMC6146057", "about": "(ACS chemical neuroscience, 2018)", "key": {"[1]": {"system": "layer V medial prefrontal cortex fEPSPs", "experiment": "Extracellular field electrophysiology in layer V prelimbic mPFC slices", "parameters": "species or system mouse", "in_short": "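Coronal prelimbic slices (400 μm) recovered in NMDG-HEPES solution (pH 7.3) for 8–10 min at 32 °C, then were perfused with ACSF at 2 mL/min and 30–32 °C. Layer V fEPSPs were evoked from layers II–III (200 μs, 0.05 Hz) or optically in ChR2-injected mice. Compound alone was bath-applied for 20 min. Alternatively, 10 μM compound was applied for 10 min, then with 3 μM OxoM for 10 min. Slope was measured 46–50 min after washout.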"}, "rat M1": {"molecular_target": "T1, rat M1 (Rattus norvegicus, UniProt P08482)", "T1 sequence (P08482 1-460)": "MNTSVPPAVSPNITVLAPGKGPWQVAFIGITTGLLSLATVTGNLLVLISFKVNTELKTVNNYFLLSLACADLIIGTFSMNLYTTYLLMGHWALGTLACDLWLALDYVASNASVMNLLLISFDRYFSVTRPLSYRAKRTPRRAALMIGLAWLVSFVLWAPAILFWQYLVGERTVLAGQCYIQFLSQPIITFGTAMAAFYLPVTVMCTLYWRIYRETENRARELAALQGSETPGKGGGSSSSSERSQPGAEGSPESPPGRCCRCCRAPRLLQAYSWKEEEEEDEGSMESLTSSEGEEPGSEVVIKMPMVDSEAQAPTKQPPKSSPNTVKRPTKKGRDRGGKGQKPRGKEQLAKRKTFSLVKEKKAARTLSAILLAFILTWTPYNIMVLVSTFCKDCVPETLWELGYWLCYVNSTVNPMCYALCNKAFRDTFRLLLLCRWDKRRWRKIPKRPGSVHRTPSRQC", "conditions": "reported M1 PAMs with adverse effect liability; cited from earlier work"}, "mice": {"system": "mice", "conditions": "cited from earlier work"}, "[2]": {"system": "layer V medial prefrontal cortex fEPSPs", "conditions": "cited from earlier work"}, "rats [3]": {"system": "rats", "conditions": "cited from earlier work"}, "M1 [4]": {"molecular_target": "T2, M1 (Homo sapiens, UniProt P11229)", "T2 sequence (P11229 1-460)": "T1 sequence (P08482 1-460) with V5A, S254T, S309P, K320R, G337A, V413I", "experiment": "M1 PAM potency at increasing ACh concentration", "assay_type": "cell-based", "conditions": "read-out: M1 PAM potency"}, "rats [5]": {"system": "rats", "experiment": "Contextual fear conditioning, risperidone-induced deficit", "assay_type": "in vivo, rat", "conditions": "3 mg/kg i.p. alone"}, "M1 [6]": {"molecular_target": "T2, M1", "conditions": "cited from earlier work"}}, "note": "Where a chain is given by its changes, count along the chain named. Read-outs that look alike come from different tables or passages of the source.", "data": [{"molecule": "C[N+](C)(C)CC#CCN1CCCC1=O", "note": "[oxotremorine-M, reference compound]", "values": [{"measurement": "LTD of layer V fEPSPs, agonist alone", "setting": "[1]; 3 μM, optical stimulation of ventral hippocampal afferents", "value": "does not induce a significant LTD"}]}, {"molecule": "Cc1ccc(Cc2cc3c(=O)n([C@H]4CCCC[C@@H]4O)cnc3c3ccccc23)cn1", "note": "[compound 2]", "values": [{"measurement": "Displacement of [3H]-NMS", "setting": "rat M1", "value": "weak to significant displacement"}, {"measurement": "Behavioral convulsions, Racine scale", "setting": "mice; mice, develop rapidly and lasted 3 h", "value": "4/5"}, {"measurement": "Agonist activity in the mouse PFC", "setting": "[2]", "value": "have agonist activity"}, {"measurement": "Efficacy in rat novel object recognition (NOR) model", "setting": "rats [3]", "value": "failed to show efficacy"}]}, {"molecule": "Cc1cc2c(cc1Cc1ccc(-c3cocn3)cc1)C(=O)N([C@H]1CCOC[C@@H]1O)C2", "note": "[PF-06827443]", "values": [{"measurement": "Displacement of [3H]-NMS", "setting": "rat M1", "value": "weak to significant displacement"}, {"measurement": "EC50", "setting": "M1 [4]; ACh concentration increased to EC70", "value": "7 ± 1", "unit": "nM"}, {"measurement": "EC50", "setting": "M1 [4]; very low level of ACh (~EC9)", "value": "40 ± 6", "unit": "nM"}, {"measurement": "Seizures in mice", "setting": "mice; mice", "value": "induced seizures in mice"}, {"measurement": "Agonist activity in the mouse PFC", "setting": "[2]", "value": "have agonist activity"}]}, {"molecule": "Cc1nc2n(c(=O)c1CCN1CCC(c3noc4cc(F)ccc34)CC1)CCCC2", "note": "[risperidone, reference compound]", "values": [{"measurement": "Effect on acquisition of contextual fear conditioning", "setting": "rats [5]", "value": "deficits in acquisition of contextual fear conditioning"}]}, {"molecule": "COc1ccc(Cn2cc(C(=O)O)c(=O)c3ccccc32)cc1", "note": "[compound 1]", "values": [{"measurement": "Displacement of [3H]-NMS", "setting": "rat M1", "value": "weak to significant displacement"}]}, {"molecule": "Cn1cc(-c2ccc(CN3Cc4ncccc4C3=O)c(F)c2)cn1", "note": "[VU0453595]", "values": [{"measurement": "potency at M1", "setting": "M1 [6]", "value": "low micromolar range"}]}, {"molecule": "C[N+](C)(C)CCOC(N)=O", "note": "[carbachol, reference compound]", "values": [{"measurement": "LTD of layer V fEPSPs, agonist alone", "setting": "[1]; 10 μM, electrically evoked", "value": "does not induce a significant long-term depression"}]}, {"molecule": "Cn1cc(-c2ccc(Cn3cc(C(=O)N[C@H]4CCCC[C@@H]4O)c4c(F)cc(F)cc43)cn2)cn1", "note": "[VU6004256]", "values": [{"measurement": "Behavioral convulsions and cholinergic AEs", "setting": "mice; rodents", "value": "devoid of behavioral convulsions and cholinergic AEs"}]}]}
